Measured values as given in PMC11843577 (RSC Medicinal Chemistry, 2025).

Tests used:
[1] = target: full-length TDP1 (Homo sapiens, UniProt Q9NUW8); test: TDP1 gel-based fluorescence assay in vitro; format: biochemical
[2] = target: TDP1 in HCT116 cell line (Homo sapiens, UniProt Q9NUW8); test: Western blot for TDP1 degradation; format: cell-based; conditions: 5h 10 μM within 6 h, 5h 0.1-100 μM and 5i 10, 100 μM within 24 h
[3] = test system: HCT116 cell line; test: Synergy assay with camptothecin; format: cell-based, human; conditions: HCT116, compound at 10 μM, 72 h cell viability
Method in brief: (§1)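 HCT116 colon or U2OS osteosarcoma cells were seeded at 2 × 10³ cells per well and cultured for 72 h in medium containing the test compound together with camptothecin. Viability was read by CellTiter-Glo luminescence, and synergy was judged from these viability data.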

[4] = test system: U2OS cell line; test: Synergy assay with camptothecin; format: cell-based, human; conditions: compound at 10 μM, 72 h cell viability
Method in brief: as §1

[5] = target: T1, full-length TDP2 (Homo sapiens, UniProt O95551); test: TDP2 gel-based fluorescence assay in vitro; format: biochemical; conditions: ratio of IC50 values of TDP2 vs. TDP1
T1 sequence (O95551 1-362): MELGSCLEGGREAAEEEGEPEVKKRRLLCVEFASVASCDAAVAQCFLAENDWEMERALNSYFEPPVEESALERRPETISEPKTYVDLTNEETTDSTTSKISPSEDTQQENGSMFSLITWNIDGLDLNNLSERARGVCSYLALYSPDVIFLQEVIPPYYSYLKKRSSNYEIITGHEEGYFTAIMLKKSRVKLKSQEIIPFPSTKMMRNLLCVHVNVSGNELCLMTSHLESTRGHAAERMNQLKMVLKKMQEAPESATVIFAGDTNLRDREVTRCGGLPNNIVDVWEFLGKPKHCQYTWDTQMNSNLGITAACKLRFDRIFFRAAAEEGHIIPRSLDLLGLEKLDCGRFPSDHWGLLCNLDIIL

Sequence of full-length TDP1 (Q9NUW8 whole entry): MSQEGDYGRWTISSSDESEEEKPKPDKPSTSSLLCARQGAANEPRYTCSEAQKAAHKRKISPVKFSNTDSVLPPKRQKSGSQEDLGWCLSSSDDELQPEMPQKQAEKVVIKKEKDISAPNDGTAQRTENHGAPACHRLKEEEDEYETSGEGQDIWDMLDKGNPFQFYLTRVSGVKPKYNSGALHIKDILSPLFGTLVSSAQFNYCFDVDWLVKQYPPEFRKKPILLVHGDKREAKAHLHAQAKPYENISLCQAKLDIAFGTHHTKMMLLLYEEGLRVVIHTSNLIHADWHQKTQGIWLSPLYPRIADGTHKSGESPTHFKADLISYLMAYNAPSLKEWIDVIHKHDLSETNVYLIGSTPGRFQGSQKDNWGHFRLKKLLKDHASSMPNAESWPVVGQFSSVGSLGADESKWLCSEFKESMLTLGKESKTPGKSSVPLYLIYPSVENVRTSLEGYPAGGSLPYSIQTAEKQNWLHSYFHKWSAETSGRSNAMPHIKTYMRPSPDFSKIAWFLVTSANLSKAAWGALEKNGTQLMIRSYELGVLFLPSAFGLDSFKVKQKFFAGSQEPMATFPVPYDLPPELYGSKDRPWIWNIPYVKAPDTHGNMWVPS
Sequence of TDP1 in HCT116 cell line (Q9NUW8 whole entry): as above

Compound	TDP1 IC50 [1]	further results
Cc1ncsc1-c1ccc(CNC(=O)[C@@H]2C[C@@H](O)CN2C(=O)[C@@H](NC(=O)COCCOCCOCCn2cc(COc3ccc(-c4nc5cc(-c6ccccc6)ccn5c4Nc4ccc(C(=O)O)cc4)cc3)nn2)C(C)(C)C)cc1 [Compound 5b, 4-((2-(4-((1-((S)-13-((2S,4R)-4-Hydroxy-2-((4-(4-methylthiazol-5-yl)benzyl)carbamoyl)pyrrolidine-1-carbonyl)-14,14-dimethyl-11-oxo-3,6,9-trioxa-12-azapentadecyl)-1H-1,2,3-triazol-4-yl)methoxy)phenyl)-7-phenylimidazo[1,2-a]pyridin-3-yl)amino)benzoic acid]	failed to exhibit TDP1 inhibitory potency within the range tested	–
Cc1ncsc1-c1ccc(CNC(=O)[C@@H]2C[C@@H](O)CN2C(=O)[C@@H](NC(=O)COCCOCCOCCOCCn2cc(COc3ccc(-c4nc5cc(-c6ccccc6)ccn5c4Nc4ccc(C(=O)O)cc4)cc3)nn2)C(C)(C)C)cc1 [Compound 5c, 4-((2-(4-((1-((S)-16-((2S,4R)-4-Hydroxy-2-((4-(4-methylthiazol-5-yl)benzyl)carbamoyl)pyrrolidine-1-carbonyl)-17,17-dimethyl-14-oxo-3,6,9,12-tetraoxa-15-azaoctadecyl)-1H-1,2,3-triazol-4-yl)methoxy)phenyl)-7-phenylimidazo[1,2-a]pyridin-3-yl)amino)benzoic acid]	failed to exhibit TDP1 inhibitory potency within the range tested	–
O=C(COc1cccc2c1C(=O)N(C1CCC(=O)NC1=O)C2=O)NCCCCn1cc(COc2ccc(-c3nc4cc(-c5ccccc5)ccn4c3Nc3ccc(C(=O)O)cc3)cc2)nn1 (stereo not shown) [Compound 5d, 4-((2-(4-((1-(4-(2-((2-(2,6-Dioxopiperidin-3-yl)-1,3-dioxoisoindolin-4-yl)oxy)acetamido)butyl)-1H-1,2,3-triazol-4-yl)methoxy)phenyl)-7-phenylimidazo[1,2-a]pyridin-3-yl)amino)benzoic acid]	did not show TDP1 inhibitory potency within the range tested	–
O=C(COc1cccc2c1C(=O)N(C1CCC(=O)NC1=O)C2=O)NCCCCn1cc(COc2ccc(-c3nc4ccccn4c3Nc3ccc(C(=O)O)cc3)cc2)nn1 (stereo not shown) [Compound 5e, 4-((2-(4-((1-(4-(2-((2-(2,6-Dioxopiperidin-3-yl)-1,3-dioxoisoindolin-4-yl)oxy)acetamido)butyl)-1H-1,2,3-triazol-4-yl)methoxy)phenyl)imidazo[1,2-a]pyridin-3-yl)amino)benzoic acid]	did not show TDP1 inhibitory potency within the range tested	–
O=C(COc1cccc2c1C(=O)N(C1CCC(=O)NC1=O)C2=O)NCCCCn1cc(-c2ccc(-c3nc4ccccn4c3Nc3ccc(C(=O)O)cc3)cc2)nn1 (stereo not shown) [Compound 5g, 4-((2-(4-(1-(4-(2-((2-(2,6-Dioxopiperidin-3-yl)-1,3-dioxoisoindolin-4-yl)oxy)acetamido)butyl)-1H-1,2,3-triazol-4-yl)phenyl)imidazo[1,2-a]pyridin-3-yl)amino)benzoic acid]	did not show TDP1 inhibitory potency within the range tested	–
O=C1CCC(N2C(=O)c3cccc(NCc4cn(Cc5ccc(-c6nc7cc(-c8ccccc8)ccn7c6Nc6ccc(C(=O)O)cc6)cc5)nn4)c3C2=O)C(=O)N1 (stereo not shown) [Compound 5h, 4-((2-(4-((4-(((2-(2,6-Dioxopiperidin-3-yl)-1,3-dioxoisoindolin-4-yl)amino)methyl)-1H-1,2,3-triazol-1-yl)methyl)phenyl)-7-phenylimidazo[1,2-a]pyridin-3-yl)amino)benzoic acid]	–	TDP1 degradation compared with GAPDH [2]: unable to observe degradation effects; Synergy in combination with TOP1 inhibitor camptothecin (CPT) [3]: failed to show synergy; Synergy in combination with TOP1 inhibitor camptothecin (CPT) [4]: failed to show synergy
CN(Cc1cn(Cc2ccc(-c3nc4cc(-c5ccccc5)ccn4c3Nc3ccc(C(=O)O)cc3)cc2)nn1)c1cccc2c1C(=O)N(C1CCC(=O)NC1=O)C2=O (stereo not shown) [Compound 5i, 4-((2-(4-((4-(((2-(2,6-Dioxopiperidin-3-yl)-1,3-dioxoisoindolin-4-yl)(methyl)amino)methyl)-1H-1,2,3-triazol-1-yl)methyl)phenyl)-7-phenylimidazo[1,2-a]pyridin-3-yl)amino)benzoic acid]	–	TDP1 degradation compared with GAPDH [2]: unable to observe degradation effects
O=C1CCC(N2C(=O)c3cccc(NCCc4cn(Cc5ccc(-c6nc7cc(-c8ccccc8)ccn7c6Nc6ccc(C(=O)O)cc6)cc5)nn4)c3C2=O)C(=O)N1 (stereo not shown) [Compound 5j, 4-((2-(4-((4-(2-((2-(2,6-Dioxopiperidin-3-yl)-1,3-dioxoisoindolin-4-yl)amino)ethyl)-1H-1,2,3-triazol-1-yl)methyl)phenyl)-7-phenylimidazo[1,2-a]pyridin-3-yl)amino)benzoic acid]	–	TDP1 selectivity [5]: 1.4
